Experimental data reported in PMC10092897 (Chemistry (Weinheim an Der Bergstrasse, Germany), 2022).
Like-named read-outs stand apart in the source and are kept apart here. One block for each molecule: values may come before it.

Legend:
CYP199A4 [1] = biological target: T1, CYP199A4 (Rhodopseudomonas palustris, UniProt Q2IU02); details: WT CYP199A4, cited from earlier work
T1 sequence (Q2IU02 1-410): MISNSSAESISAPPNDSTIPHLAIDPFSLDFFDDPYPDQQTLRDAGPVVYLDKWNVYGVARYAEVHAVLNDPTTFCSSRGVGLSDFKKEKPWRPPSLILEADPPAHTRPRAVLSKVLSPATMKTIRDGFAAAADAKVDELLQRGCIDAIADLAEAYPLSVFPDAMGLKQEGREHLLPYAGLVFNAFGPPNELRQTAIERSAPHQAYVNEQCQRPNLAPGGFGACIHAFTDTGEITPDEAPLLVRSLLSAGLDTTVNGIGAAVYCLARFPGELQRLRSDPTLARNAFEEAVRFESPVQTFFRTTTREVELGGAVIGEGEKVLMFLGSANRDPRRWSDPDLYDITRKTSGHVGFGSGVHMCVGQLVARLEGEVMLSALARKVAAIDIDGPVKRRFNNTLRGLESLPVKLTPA

CYP199A4 [2] = biological target: T1, CYP199A4; details: WT CYP199A4, cited from earlier work; remark: listed apart in the source
CYP199A4 [3] = biological target: T1, CYP199A4; details: WT CYP199A4; cited from earlier work
F298V mutant of CYP199A4 [4] = experiment: Spin state determination by UV-vis spectroscopy, F298V mutant; assay type: binding, Rhodopseudomonas palustris
Procedure, shortened: (§1)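 Mutant was produced and purified as for WT. UV-vis spectra of the substrate-treated enzyme were recorded at 30 °C. The percentage low-to-high-spin shift of the ferric heme was estimated to about ±5%.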

F182L mutant of CYP199A4 [5] = experiment: Spin state determination by UV-vis spectroscopy, F182L variant; assay type: binding, Rhodopseudomonas palustris
Procedure, shortened: as §1

F182L mutant of CYP199A4 [6] = experiment: In vitro NADH turnover assay and metabolite analysis, F182L mutant; assay type: biochemical, Rhodopseudomonas palustris
Procedure, shortened: (§2)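 Mutant was expressed and purified as for WT, with glycerol removed by gel filtration. NADH was added to ~320 μM, then substrate at 1 mM final. NADH oxidation was followed at A340 (ε 6.22 mM⁻¹cm⁻¹). Values are mean ± S.D., n ≥ 3.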

F298V mutant of CYP199A4 [7] = experiment: In vitro NADH turnover assay and metabolite analysis, F298V mutant; assay type: biochemical, Rhodopseudomonas palustris
Procedure, shortened: as §2

CYP199A4 [8] = biological target: T1, CYP199A4; experiment: In vitro NADH turnover assay and metabolite analysis; assay type: biochemical; details: for PFR (product formation rate): WT CYP199A4 0.5 μM, 50 mM Tris, pH 7.4
CYP199A4 [9] = biological target: T1, CYP199A4; experiment: Spin state determination by UV-vis spectroscopy; assay type: binding; details: WT CYP199A4, 50 mM Tris, pH 7.4
CYP199A4 [10] = biological target: T1, CYP199A4; experiment: Dissociation constant determination by UV-vis binding titration
Procedure, shortened: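 UV-vis titration at 30 °C: enzyme diluted to 0.5–2.0 μM in 50 mM Tris, pH 7.4. Substrate was added from 1, 10 or 100 mM stocks in ethanol or DMSO. Soret peak-to-trough absorbance difference was recorded over 700–250 nm. Kd came from fitting ΔA against total substrate concentration to the tight-binding quadratic equation.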

- HS [%] (shift from low-spin to high-spin ferric heme) (CYP199A4 [9]): type II^[c]
- HS [%] (shift from low-spin to high-spin ferric heme) (CYP199A4 [9]; listed as 4‐benzoylbenzoic acid): type II
- Kd (CYP199A4 [10]): 2300 ± 400 nM
SMILES: O=C(O)c1ccc(C(=O)c2ccccc2)cc1 [4‐benzoylBA, 4‐benzoylbenzoic acid]

- Coupling (percentage of NADH utilised for formation of oxidation products) (CYP199A4 [8]; WT CYP199A4): ≤ 1%
- HS [%] (shift from low-spin to high-spin ferric heme) (CYP199A4 [9]): ~10%
- Kd (CYP199A4 [10]): 100000 ± 10000 nM
SMILES: COc1ccc(-c2ccc(C(=O)O)cc2)cc1 [4‐(4′‐methoxyphenyl)BA, 4‐(4′‐methoxyphenyl)benzoic acid]

- HS [%] (shift from low-spin to high-spin ferric heme) (CYP199A4 [9]): ≥95%
- HS [%] (shift from low-spin to high-spin ferric heme) (CYP199A4 [9]; listed as 4‐(3′‐Methoxyphenyl)benzoic acid): ≥ 95%
- Kd (CYP199A4 [10]): 600 ± 100 nM
SMILES: COc1cccc(-c2ccc(C(=O)O)cc2)c1 [4‐(3′‐methoxyphenyl)BA, 4‐(3′‐methoxyphenyl)benzoic acid]

- Coupling (percentage of NADH utilised for formation of oxidation products) (CYP199A4 [8]; WT CYP199A4): 95±11%
- PFR (product formation rate) (CYP199A4 [8]): 522 ± 61 min⁻¹
- PFR (product formation rate) (CYP199A4 [8]; listed as 4‐Benzylbenzoic acid): 522 min⁻¹
- HS [%] (shift from low-spin to high-spin ferric heme) (CYP199A4 [9]): 90%
- Kd (CYP199A4 [10]): 5200 ± 250 nM
SMILES: O=C(O)c1ccc(Cc2ccccc2)cc1 [4‐benzylBA, 4‐benzylbenzoic acid]

Continued, molecule first:

SMILES: COc1ccc(C(=O)O)cc1 [4‐methoxyBA, 4‐methoxybenzoic acid]
- Coupling (CYP199A4 [1]; ref 8c): 91±10%
- NADH oxidation rate (CYP199A4 [1]; ref 8c): 1340 ± 30 min⁻¹
- PFR (product formation rate) (CYP199A4 [1]; ref 8c): 1220 ± 120 min⁻¹
- HS [%] (CYP199A4 [2]; ref 8c): ≥95%

SMILES: O=C(O)c1ccc(-c2ccccc2)cc1 [4‐phenylBA, 4‐phenylbenzoic acid]
- Kd (CYP199A4 [3]): 1700 ± 100 nM
- High-spin species (F298V mutant of CYP199A4 [4]): ≥ 85%
- High-spin species (F182L mutant of CYP199A4 [5]): ~10%
- NADH oxidation rate (CYP199A4 [1]): 902 ± 34 min⁻¹
- Coupling efficiency (F182L mutant of CYP199A4 [6]): 30%
- NADH oxidation rate (F182L mutant of CYP199A4 [6]): 75 ± 0.3 min⁻¹
- Proportion of 4-(3′-hydroxyphenyl)benzoic acid among metabolites (F182L mutant of CYP199A4 [6]; RT 16.2 min): 9%
- NADH oxidation rate (F298V mutant of CYP199A4 [7]; F298V mutant): 1030 ± 90 min⁻¹
- Oxidation by the F298V mutant (in words) (F298V mutant of CYP199A4 [7]; F298V mutant): unable to oxidise
- HS [%] (CYP199A4 [2]): 90%

SMILES: O=C(O)c1ccc(C2CCCCC2)cc1 [4‐cyclohexylBA, 4‐cyclohexylbenzoic acid]
- Kd (CYP199A4 [3]): 450 ± 50 nM
- High-spin species (F298V mutant of CYP199A4 [4]): ≥ 85%
- High-spin species (F182L mutant of CYP199A4 [5]): 90%
- Coupling (CYP199A4 [1]): 33±2%
- NADH oxidation rate (CYP199A4 [1]): 169 ± 11 min⁻¹
- PFR (product formation rate) (CYP199A4 [1]): 52 ± 6 min⁻¹
- Product selectivity: 4-(1-hydroxycyclohexyl)benzoic acid (benzylic hydroxylation) (CYP199A4 [8]; WT CYP199A4): 24%
- Coupling efficiency (F298V mutant of CYP199A4 [7]; F298V mutant): 31±9%
- NADH oxidation rate (F298V mutant of CYP199A4 [7]; F298V mutant): 162 ± 55 min⁻¹
- Product selectivity: 4-(1-hydroxycyclohexyl)benzoic acid (benzylic hydroxylation) (F298V mutant of CYP199A4 [7]; F298V variant): 34%
- HS [%] (CYP199A4 [2]): ≥95%

SMILES: CC(C)(C)c1ccc(C(=O)O)cc1 [4‐tert‐butylBA, 4‐tert‐butylbenzoic acid]
- Kd (CYP199A4 [3]): 39000 ± 2000 nM
- Coupling (CYP199A4 [1]): 100±13%
- NADH oxidation rate (CYP199A4 [1]): 227 ± 4 min⁻¹
- PFR (product formation rate) (CYP199A4 [1]): 227 ± 32 min⁻¹
- HS [%] (CYP199A4 [2]): ≥95%
